Assay results as given in ChEMBL document CHEMBL1145938, “Synthesis and structure-activity relationship of aminobenzophenones. A novel class of p38 MAP kinase inhibitors with high antiinflammatory activity” (J Med Chem, 2003).
pIC50: −log10 of the molar value.

What was measured:
[1] = biological target: Mitogen-activated protein kinase; ERK1/ERK2 (Homo sapiens) (UniProt P27361+P28482); experiment: Inhibition of Mitogen-activated protein kinase 3/Mitogen-activated protein kinase 1 (ERK) at 10 uM; assay type: protein assay
Sequence of Mitogen-activated protein kinase; ERK1/ERK2 (Homo sapiens) (P27361 whole entry, looked up): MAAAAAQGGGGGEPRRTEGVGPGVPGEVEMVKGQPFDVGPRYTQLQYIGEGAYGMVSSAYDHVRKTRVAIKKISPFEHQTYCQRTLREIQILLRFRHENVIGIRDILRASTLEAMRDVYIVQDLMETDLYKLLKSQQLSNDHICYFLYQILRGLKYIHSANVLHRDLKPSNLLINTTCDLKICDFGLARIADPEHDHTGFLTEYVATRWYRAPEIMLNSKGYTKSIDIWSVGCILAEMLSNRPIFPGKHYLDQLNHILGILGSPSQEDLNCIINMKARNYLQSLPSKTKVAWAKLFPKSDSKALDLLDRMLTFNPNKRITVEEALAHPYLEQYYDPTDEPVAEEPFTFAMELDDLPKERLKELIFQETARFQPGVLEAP
Sequence of Mitogen-activated protein kinase; ERK1/ERK2 (Homo sapiens) (P28482 whole entry, looked up): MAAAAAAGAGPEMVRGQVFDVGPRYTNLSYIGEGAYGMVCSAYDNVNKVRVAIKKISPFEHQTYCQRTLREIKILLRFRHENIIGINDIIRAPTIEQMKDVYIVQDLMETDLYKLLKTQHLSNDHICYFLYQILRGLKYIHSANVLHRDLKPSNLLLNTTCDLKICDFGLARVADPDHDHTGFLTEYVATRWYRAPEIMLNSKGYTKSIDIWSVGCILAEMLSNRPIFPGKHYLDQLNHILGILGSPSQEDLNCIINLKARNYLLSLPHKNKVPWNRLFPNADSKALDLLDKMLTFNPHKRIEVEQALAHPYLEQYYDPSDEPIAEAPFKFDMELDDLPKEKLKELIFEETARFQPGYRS
Method in brief: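 MCF-7 cells stimulated with EGF; ERK1/2 activity measured with a modified cell-signalling ERK1/2 kinase kit in presence of compound.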

[2] = biological target: T1, Mitogen-activated protein kinase 14 (Homo sapiens, UniProt Q16539); experiment: In vitro inhibitory activity determined against human mitogen-activated protein kinase p38 alpha
T1 sequence (Q16539 whole entry): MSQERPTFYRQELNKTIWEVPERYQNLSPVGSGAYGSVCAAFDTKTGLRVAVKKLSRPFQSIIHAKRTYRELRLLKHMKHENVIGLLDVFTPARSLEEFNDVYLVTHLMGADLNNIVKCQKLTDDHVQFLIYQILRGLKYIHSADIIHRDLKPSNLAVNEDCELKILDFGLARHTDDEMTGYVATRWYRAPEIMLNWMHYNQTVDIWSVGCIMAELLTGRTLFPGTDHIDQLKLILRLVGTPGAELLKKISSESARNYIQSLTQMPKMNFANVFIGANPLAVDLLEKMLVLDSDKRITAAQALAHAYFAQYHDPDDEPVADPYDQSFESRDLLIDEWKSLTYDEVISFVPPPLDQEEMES

[3] = biological target: T1, Mitogen-activated protein kinase 14; experiment: Inhibition of Mitogen-activated protein kinase p38 alpha at 1 uM
Method in brief: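 FLAG-tagged p38α cDNA was transfected into COS-1 cells. Kinase activity of the expressed isoform was measured with compound at 1 μM.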

[4] = biological target: Mitogen-activated protein kinase 11 (Homo sapiens) (UniProt Q15759); experiment: Inhibition of Mitogen-activated protein kinase p38 beta at 1 uM
Sequence of Mitogen-activated protein kinase 11 (Homo sapiens) (Q15759 whole entry, canonical isoform): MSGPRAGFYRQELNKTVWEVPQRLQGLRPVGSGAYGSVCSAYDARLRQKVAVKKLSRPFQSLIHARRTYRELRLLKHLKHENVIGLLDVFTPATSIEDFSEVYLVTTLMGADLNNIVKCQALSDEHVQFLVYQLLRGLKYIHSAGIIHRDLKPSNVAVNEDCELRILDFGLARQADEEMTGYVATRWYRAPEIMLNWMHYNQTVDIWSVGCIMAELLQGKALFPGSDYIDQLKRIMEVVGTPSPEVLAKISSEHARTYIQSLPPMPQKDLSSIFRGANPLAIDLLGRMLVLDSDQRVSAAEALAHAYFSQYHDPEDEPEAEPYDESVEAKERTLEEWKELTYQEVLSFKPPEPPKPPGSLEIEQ
Method in brief: (§1)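 FLAG-tagged p38 isoform cDNA (β2, γ or δ) transfected into COS-1 cells; kinase activity of the expressed isoform measured with compound at 1 μM.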

[5] = biological target: T2, Mitogen-activated protein kinase 13 (Homo sapiens) (UniProt O15264); experiment: Inhibition of Mitogen-activated protein kinase p38 delta at 1 uM; method in brief: as §1
T2 sequence (whole entry): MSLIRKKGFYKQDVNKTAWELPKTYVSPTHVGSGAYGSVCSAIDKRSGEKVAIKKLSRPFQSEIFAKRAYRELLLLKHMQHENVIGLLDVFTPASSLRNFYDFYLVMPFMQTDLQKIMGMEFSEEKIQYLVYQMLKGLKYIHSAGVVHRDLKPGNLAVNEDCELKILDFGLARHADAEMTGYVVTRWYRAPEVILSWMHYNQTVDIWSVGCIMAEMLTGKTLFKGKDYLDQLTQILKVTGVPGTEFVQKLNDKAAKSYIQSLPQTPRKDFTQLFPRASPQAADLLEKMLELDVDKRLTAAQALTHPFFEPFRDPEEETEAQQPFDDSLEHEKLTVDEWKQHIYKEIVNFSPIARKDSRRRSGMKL

[6] = biological target: T3, Mitogen-activated protein kinase 12 (Homo sapiens) (UniProt P53778); experiment: Inhibition of Mitogen-activated protein kinase p38 gamma at 1 uM; method in brief: as §1
T3 sequence (whole entry): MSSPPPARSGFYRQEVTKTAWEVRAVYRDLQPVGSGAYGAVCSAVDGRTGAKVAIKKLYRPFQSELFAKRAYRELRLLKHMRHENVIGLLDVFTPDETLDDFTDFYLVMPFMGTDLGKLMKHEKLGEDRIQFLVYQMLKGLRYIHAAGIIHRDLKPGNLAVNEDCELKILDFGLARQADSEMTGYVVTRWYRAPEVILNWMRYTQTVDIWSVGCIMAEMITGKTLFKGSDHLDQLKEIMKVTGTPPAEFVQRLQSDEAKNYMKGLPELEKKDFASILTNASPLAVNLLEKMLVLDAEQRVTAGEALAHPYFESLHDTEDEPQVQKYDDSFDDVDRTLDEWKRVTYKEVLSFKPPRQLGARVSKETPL

[7] = species on record: Mus musculus; experiment: Inhibition of ear swelling in oxazolone-induced murine allergic contact dermatitis at 0.5 mg/ear at 24 hr; assay type: functional
Method in brief: (§2)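 Groups of six female inbred BALB/cABOM mice (18–21 g) were sensitized with oxazolone on the clipped abdomen 7 days before right-ear challenge. Compound in acetone (20 μL) or vehicle was applied once, 30 min after challenge. Ear swelling (right minus left ear thickness) was read at 24, 48 and 72 h. Values are mean % inhibition ± SEM of four or five experiments.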

[8] = test system: Mus musculus; experiment: Inhibition of ear swelling induced by 12-O-tetradecanoylphorbol-13-acetate (TPA) in murine chronic irritative contact dermatitis model at 0.5 mg/ear (in vivo); assay type: functional
Method in brief: (§3)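 Murine TPA-induced chronic irritative ear dermatitis, with compound given topically per ear. Ear swelling and ear weight were determined 5 h after the last application. Values are mean % inhibition ± SEM of three to five experiments.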

[9] = species on record: Mus musculus; experiment: Inhibition of ear swelling induced by oxazolone induced murine allergic contact dermatitis model at 0.5 mg/ear at 48 hr; assay type: functional; method in brief: as §2
[10] = species on record: Mus musculus; experiment: Inhibition of ear swelling induced by oxazolone induced murine allergic contact dermatitis model at 0.5 mg/ear at 72 hr; assay type: functional; method in brief: as §2
[11] = test system: Mus musculus; experiment: Inhibition of ear weight induced by 12-O-tetradecanoylphorbol-13-acetate (TPA) in murine chronic irritative contact dermatitis model at 0.5 mg/ear (in vivo); assay type: functional; method in brief: as §3
[12] = biological target: T4, Myeloperoxidase (Mus musculus) (UniProt P11247); experiment: Inhibition of myeloperoxidase (MPO) activity induced by TPA in murine chronic irritative contact dermatitis model at 0.5 mg/ear (in vivo); assay type: organism-based
T4 sequence (whole entry): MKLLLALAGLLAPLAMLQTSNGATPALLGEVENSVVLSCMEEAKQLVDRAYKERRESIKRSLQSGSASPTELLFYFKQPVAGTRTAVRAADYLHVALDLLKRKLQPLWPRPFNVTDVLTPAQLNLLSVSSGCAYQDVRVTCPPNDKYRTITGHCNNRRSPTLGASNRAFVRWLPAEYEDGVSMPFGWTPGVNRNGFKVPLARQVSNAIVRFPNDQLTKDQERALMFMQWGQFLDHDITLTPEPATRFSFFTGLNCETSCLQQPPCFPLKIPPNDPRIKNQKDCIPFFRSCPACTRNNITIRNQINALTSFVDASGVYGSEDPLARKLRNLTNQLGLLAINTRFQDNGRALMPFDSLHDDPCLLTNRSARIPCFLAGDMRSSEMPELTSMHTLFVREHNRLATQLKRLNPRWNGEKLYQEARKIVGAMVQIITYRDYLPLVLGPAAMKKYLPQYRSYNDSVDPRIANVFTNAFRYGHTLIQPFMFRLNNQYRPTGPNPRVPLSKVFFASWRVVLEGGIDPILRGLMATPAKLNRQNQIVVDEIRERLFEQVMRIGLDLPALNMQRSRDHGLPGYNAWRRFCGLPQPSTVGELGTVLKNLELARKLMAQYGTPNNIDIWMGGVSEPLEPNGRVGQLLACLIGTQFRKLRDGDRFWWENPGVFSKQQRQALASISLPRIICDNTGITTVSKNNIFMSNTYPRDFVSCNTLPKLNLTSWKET

[13] = species on record: Homo sapiens; experiment: In vitro inhibition of gamma-interferon release by human […]; assay type: functional
Method in brief: (§4)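 Human PBMC were isolated from buffy coats and diluted 1:1 in saline. Cells were held at 5×10^5 cells/mL in RPMI1640 with 2 mM glutamine and penicillin/streptomycin, then preincubated 30 min with compound. IL-12: 2% FCS, IFN-γ 95 ng/mL for 18 h, then LPS for 24 h. IL-2 and IFN-γ: 10% FCS, phytohemagglutinin for 48 h. Supernatant cytokine measured by sandwich ELISA.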

[14] = biological target: T5, MAP kinase p38 (Homo sapiens, UniProt O15264+Q15759+Q16539+P53778); experiment: In vitro inhibition of IL1-beta release from LPS stimulated human peripheral blood mononuclear cells.; assay type: functional
Method in brief: (§5)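 Human PBMC from buffy coats (Lymphoprep), 5×10^5 cells/mL in RPMI1640 with 2% FCS, glutamine, penicillin/streptomycin; 30 min preincubation with compound, then LPS stimulation, 18 h at 37 °C, 5% CO2.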

[15] = biological target: T5, MAP kinase p38; experiment: In vitro inhibition of TNF-alpha release from LPS stimulated human peripheral blood mononuclear cells.; assay type: functional; method in brief: as §5
[16] = species on record: Homo sapiens; experiment: In vitro inhibition of cytokine IL-12 release by human […]; assay type: functional; method in brief: as §4
[17] = species on record: Homo sapiens; experiment: In vitro inhibition of cytokine IL-2 release by human […]; assay type: functional; method in brief: as §4
[18] = biological target: T5, MAP kinase p38; experiment: In vitro inhibition of cytokine IL-6 release by human […]; assay type: functional
Method in brief: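 PBMC isolated from buffy coats, 5×10^5 cells/mL in RPMI1640 plus 2% FCS, glutamine and antibiotics. Compound added 30 min before LPS; culture 6 h. Supernatant IL-6 or IL-8 quantified by ELISA kits.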

[19] = biological target: Mitogen-activated protein kinase 8 (Homo sapiens) (UniProt P45983); experiment: Inhibition of c-Jun N-terminal kinase 1 at 10 uM
Sequence of Mitogen-activated protein kinase 8 (Homo sapiens) (P45983 whole entry): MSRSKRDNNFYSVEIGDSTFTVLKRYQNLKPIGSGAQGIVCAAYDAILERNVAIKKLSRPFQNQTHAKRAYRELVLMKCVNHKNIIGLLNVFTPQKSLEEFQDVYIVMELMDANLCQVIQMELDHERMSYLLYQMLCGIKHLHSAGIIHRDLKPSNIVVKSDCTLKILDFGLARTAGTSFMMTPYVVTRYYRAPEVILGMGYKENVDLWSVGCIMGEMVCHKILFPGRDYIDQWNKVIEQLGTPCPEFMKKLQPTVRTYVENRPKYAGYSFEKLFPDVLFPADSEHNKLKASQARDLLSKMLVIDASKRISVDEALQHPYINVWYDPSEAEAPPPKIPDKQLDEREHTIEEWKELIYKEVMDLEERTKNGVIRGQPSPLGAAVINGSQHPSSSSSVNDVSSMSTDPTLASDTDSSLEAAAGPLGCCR
Method in brief: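 JNK1 activity from UV-stimulated MCF-7 cells, measured with a JNK1 kinase kit in presence of compound.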

[20] = biological target: T5, MAP kinase p38; experiment: In vitro inhibition of cytokine IL-10 release by human […]; assay type: functional
Method in brief: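 Buffy-coat PBMC at 5×10^5 cells/mL in RPMI1640 with 10% FCS, glutamine, antibiotics; 30 min compound preincubation, then phytohemagglutinin stimulation and 48 h incubation.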

[21] = biological target: T5, MAP kinase p38; experiment: In vitro inhibition of cytokine IL-8 release by human peripheral blood mononuclear cells
[22] = biological target: T4, Myeloperoxidase (Mus musculus); experiment: Inhibition of myeloperoxidase (MPO) activity induced by oxazolone in murine allergic contact dermatitis model at 0.5 mg/ear at 72 hr (in vivo)
[23] = test system: Mus musculus; experiment: Inhibition of ear swelling induced by oxazolone in murine allergic contact dermatitis model at 0.001 mg/ear at 24 hr (in vivo); assay type: functional; method in brief: as §2
[24] = test system: Mus musculus; experiment: Inhibition of ear swelling induced by oxazolone in murine allergic contact dermatitis model at 0.001 mg/ear at 72 hr (in vivo); assay type: functional; method in brief: as §2
[25] = biological target: T4, Myeloperoxidase (Mus musculus); experiment: Inhibition of myeloperoxidase (MPO) activity induced by oxazolone in murine allergic contact dermatitis model at 0.001 mg/ear at 24 hr (in vivo); assay type: organism-based
[26] = test system: Mus musculus; experiment: Inhibition of ear swelling induced by oxazolone in murine allergic contact dermatitis model at 0.5 mg/ear at 48 hr (in vivo)
[27] = test system: Mus musculus; experiment: Inhibition of ear swelling in oxazolone induced murine allergic contact dermatitis model at 0.5 mg/ear at 48 hr (in vivo); assay type: functional; method in brief: as §2
[28] = test system: Mus musculus; experiment: Inhibition of ear swelling in oxazolone induced murine allergic contact dermatitis model at 0.5 mg/ear at 72 hr (in vivo); assay type: functional; method in brief: as §2
[29] = test system: Mus musculus; experiment: Inhibition of ear swelling in oxazolone-induced murine allergic contact dermatitis at 0.5 mg/ear at 24 hr (in vivo); assay type: functional; method in brief: as §2
[30] = test system: Mus musculus; experiment: Inhibition of ear swelling induced by 12-O-tetradecanoylphorbol-13-acetate (TPA) in murine chronic irritative contact dermatitis model at 0.001 mg/ear (in vivo); assay type: functional; method in brief: as §3
[31] = test system: Mus musculus; experiment: Inhibition of ear weight induced by 12-O-tetradecanoylphorbol-13-acetate (TPA) in murine chronic irritative contact dermatitis model at 0.001 mg/ear (in vivo); assay type: functional; method in brief: as §3
[32] = biological target: T4, Myeloperoxidase (Mus musculus); experiment: Inhibition of myeloperoxidase (MPO) activity induced by TPA in murine chronic irritative contact dermatitis model at 0.001 mg/ear (in vivo); assay type: organism-based

Row | Structure (SMILES) | inhibition [1] | pIC50 [2] | inhibition [3] | inhibition [4] | inhibition [5] | inhibition [6] | Inhibition [8] | Inhibition [11] | inhibition [12] | pIC50 [13] | IC50 [14] | IC50 [15] | pIC50 [16] | pIC50 [17] | IC50 [18] | IC50 [20] | IC50 [21] | inhibition [22] | further results
1 | Cc1ccccc1C(=O)c1ccc(Nc2ccc(Br)cc2N)cc1Cl | 0% | 7.41 | 82% | 93% | 0% | 0% | 27% | 34% | 79% | < 6.00 | 30 nM | 5 nM | < 6.00 | < 6.00 | 17 nM | 74 nM | 4 nM | 56% | Inhibition [7]: 35%; Inhibition [9]: 38%; Inhibition [10]: 46%; inhibition [19]: 0%
2 | CCCCO[C@]1(C(=O)CO)CCC2C3CCC4=CC(=O)CCC4(C)C3C(O)CC21C (stereo not given in full) |  |  |  |  |  |  |  |  |  |  |  |  |  |  |  |  |  |  | Inhibition [23]: 43%; Inhibition [24]: 55%; inhibition [25]: 41%; Inhibition [26]: 55%
3 | Cc1ccccc1C(=O)c1ccc(Nc2ccccc2N)cc1Cl | 20% | 8.00 | 88% | 93% | 8% | 0% | 37% | 27% | 73% | < 6.00 | 14 nM | 6 nM | < 6.00 | < 6.00 | 18 nM | 12 nM | 6 nM | 56% | Inhibition [27]: 46%; Inhibition [28]: 46%; Inhibition [29]: 43%
4 | CCCCC(=O)O[C@]1(C(=O)CO)[C@@H](C)C[C@H]2[C@@H]3CCC4=CC(=O)C=C[C@]4(C)[C@@]3(F)[C@@H](O)C[C@@]21C [BETAMETHASONE VALERATE] |  |  |  |  |  |  |  |  |  |  |  |  |  |  |  |  |  |  | Inhibition [30]: 41%; Inhibition [31]: 38%; inhibition [32]: 67%
